pIC50: −log10 of the molar value.

In data set [1] the test system is Mus musculus. The experiment in a line: (§1) Toxicity studies on male athymic NCr-nu mice administered ip daily for 5 consecutive days then rested for 10 days, and a second cycle of treatment also followed the q1d x 5 schedule. It counts as organism-based. The note with it: in vivo, 240 h.
The test system of data set [2] is PC-3. Put plainly: Growth inhibitory effect was assessed against the human prostate tumor cell line PC-3 using MTT assay. The note with it: read-out: ID50 (the source's name). It is filed as functional. In outline: (§2)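 Cells seeded at 500 per well and incubated overnight at 37 °C in humidified 95% air/5% CO2, then exposed to serially diluted drug for 6 days, each concentration in quadruplicate, with buffer controls. MTT (5 mg/mL solution) added for 4 h at 37 °C; lysed overnight at 37 °C in SDS/DMF buffer, pH 4.8; absorbance at 570 nm. ID50 is the concentration giving 50% growth inhibition.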
A general note: Formazan colour is commonly taken as a measure of viable cells.

In data set [3] the test system is DuPro. Put plainly: Growth inhibitory effect was assessed against the human prostate tumor cell line DuPro using MTT assay. It counts as functional. The settings on record: read-out: ID50 (the source's name). A digest of the protocol: as §2
In data set [4] the test system is DU-145. Put plainly: Growth inhibitory effect was assessed against the human prostate tumor cell line Du-145 using MTT assay. It is filed as functional. The note with it: read-out: ID50 (the source's name). A digest of the protocol: as §2
Data set [5] deals with Mus musculus. The experiment in a line: Toxicity studies on male athymic NCr-nu mice administered ip daily for 5 consecutive days then rested for 10 days, and a second cycle of treatment also followed the q1d x 5 schedule; Death of all treated mice. It is filed as organism-based. The note with it: in vivo, 240 h.
Data set [6] can be described thus: as §1. The settings on record: mouse, in vivo, read-out: Lethality. It is filed as organism-based.
In data set [7] the test system is Mus musculus. Put plainly: Toxicity studies on male athymic NCr-nu mice administered ip daily for 5 consecutive days then rested for 10 days, and a second cycle of treatment also followed the q1d x 5 schedule; Two treatment-related deaths out of three animals. The settings on record: in vivo, 240 h. It is filed as organism-based.
The subject of data set [8] is Mus musculus. Put plainly: Toxicity studies on male athymic NCr-nu mice administered ip daily for 5 consecutive days then rested for 10 days, and a second cycle of treatment also followed the q1d x 5 schedule; Death of all three mice. The settings on record: in vivo, 240 h. It is filed as organism-based.

In data set [1], `CCNCCCCNCC1CC1CNCCCCNCCCCNCC1CC1CNCCCCNCCCCNCC1CC1CNCCCCNCC.Cl` (stereo not given) gave a Lethal dose of 25 mg/kg. Besides, the values for the pIC50 in data set [2], in data set [3] and in data set [4] were 6.52, 6.70 and 6.66, respectively.
Regarding `CCNCC1CC1CNCC1CC1CNCC1CC1CNCC.Cl` (stereo not given), the Lethal dose in data set [5] is 75 mg/kg. Further, the figures for the pIC50 in data set [2], in data set [3] and in data set [4] were less than 4.50, 6.20 and 7.10, respectively.
Regarding `CCNCCCCNCCCCNCCCCNCCCCNCC1CC1CNCCCCNCCCCNCCCCNCCCCNCC` (stereo not given), the mortality at 240 h in data set [6] was determined as 100%. The figures for the pIC50 in data set [2], in data set [3] and in data set [4] were 6.40, 6.47 and 6.70, respectively.
Take `CCNCCCCNCC1CC1CNCCCCNCC1CC1CNCCCCNCC.Cl` (stereo not given): the Lethal dose in data set [7] was found to be 25 mg/kg. Moreover, the values for the pIC50 in data set [2], in data set [3] and in data set [4] were less than 4.51, 6.42 and 6.92, respectively.
Consider `CCNCC1CC1CNCCCCNCC1CC1CNCC.Cl` (stereo not given), for which the pIC50 in data set [2] is less than 4.51; in data set [3] it was 6.59; in data set [4] it was 7.22. For the same molecule, the Lethal dose in data set [8] is 75 mg/kg.
